Results from different studies.
Each line is one published result; the experiments were not run side by side.
FAP: Prolyl endopeptidase FAP (FAP, Homo sapiens, UniProt Q12884)
PSMB6: Proteasome subunit beta type-6 (PSMB6, Homo sapiens, UniProt P28072)
CDK1 with cyclin B: Cyclin-dependent kinase 1, with cyclin B (CDK1, Homo sapiens, UniProt P06493)
PRKAA2: 5'-AMP-activated protein kinase catalytic subunit alpha-2 (PRKAA2, Homo sapiens, UniProt P54646)

Structure (SMILES)	target	effect on	action	method	concentration	quantity	value
CCN(CC)CCCC[C@H](NC(=O)[C@H](CC(C)C)NC(=O)[C@H](C)NC(=O)[C@H](Cc1ccccc1)NC(=O)c1ccc(C(C)(C)C)cc1)C(=O)N[C@@H](CO)C(=O)OC	SP140 (Homo sapiens, UniProt Q13342)	thermal stability		DSF	25 µM	ΔTm	0.07 °C
CCOC(=O)c1ccc(OC(=O)CCCCCNC(=N)N)cc1	FAP	enzyme activity	inhibitor		10 µM	inhibition	29%
Nc1cccc(-c2nsc(=O)o2)c1	PSMB6	enzyme activity	inhibitor			kinact/KI	0.61 M⁻¹ s⁻¹
Cn1cc(-c2cc(F)cc(N3CCn4c(cc5c4CCCC5)C3=O)c2CO)cc(Nc2ccc(N3CCN(C4COC4)CC3)cn2)c1=O	CDK1 with cyclin B	enzyme activity	inhibitor		0.1 µM	inhibition	8%
Nc1ncc(-c2nc(N3CCOCC3)nc(N3CCOCC3)n2)c(C(F)F)n1	PRKAA2	cell-free assay		competition with immobilised ligand	10 µM	remaining binding	91%
COc1ccc(S(=O)(=O)N(CC(=O)NO)CC(C)C)cc1	Stromelysin-2 (Homo sapiens, UniProt P09238)	enzyme activity	inhibitor		10 µM	inhibition	91%
COc1cc(Br)cc(Br)c1Oc1cc(Br)cc(Br)c1O	Sulfotransferase 1E1 (SULT1E1, Homo sapiens, UniProt P49888)	enzyme activity	substrate			Km	1.09 µM
COc1ncccc1-c1cnn2ccc(N3CCN(C(=O)OC(C)C)CC3)nc12	Bone morphogenetic protein receptor type-2 (BMPR2, Homo sapiens, UniProt Q13873)	binding		competition with immobilised ligand	1 µM	remaining binding	72%
Nc1ccc(-c2nsc(=O)o2)cc1	PSMB6	enzyme activity	inhibitor			kinact/KI	1.09 M⁻¹ s⁻¹
N#C[C@@H]1CC(F)(F)CN1C(=O)CNC(=O)c1ccnc2ccccc12	FAP	enzyme activity	inhibitor		1 nM	inhibition	1%
C#Cc1n[nH]c2c(-c3cn([C@@H](C)c4ccccc4)c(=O)[nH]c3=O)cc(F)cc12	Proto-oncogene tyrosine-protein kinase Src (SRC, Homo sapiens, UniProt P12931)	enzyme activity	inhibitor		0.1 µM	inhibition	8.4%
Cn1cc(-c2cccc(N3CCc4c(sc5c4CC(C)(C)C5)C3=O)c2CO)cc(Nc2ccncn2)c1=O	Serine/threonine-protein kinase Sgk2 (SGK2, Homo sapiens, UniProt Q9HBY8)	enzyme activity	inhibitor		1 µM	inhibition	3%
N=C(N)c1ccc2cc(OC(=O)c3ccc(N=C(N)N)cc3)ccc2c1	FAP	enzyme activity	inhibitor		10 µM	inhibition	25%
Cc1nn(C)cc1-c1nc2c(N3CCN(Cc4ccc(Cl)cc4)CC3)c(Cl)cnc2[nH]1	PRKAA2	binding		competition with immobilised ligand	1 µM	remaining binding	0.9%
C#Cc1n[nH]c2c(-c3cn(C(C)c4ccccn4)c(=O)[nH]c3=O)cc(F)cc12 (stereo not shown)	CDK1 with cyclin B	enzyme activity	inhibitor		1 µM	inhibition	6.8%
CN(C)C(=O)COC(=O)Cc1ccc(OC(=O)c2ccc(NC(=N)N)cc2)cc1	FAP	enzyme activity	inhibitor		10 µM	inhibition	30%
